{
  "source": "ChEMBL document CHEMBL5506013",
  "about": "“Mitochondria-Selective Dicationic Small-Molecule Ligand Targeting G-Quadruplex Structures for Human Colorectal Cancer Therapy” (J Med Chem, 2024)",
  "key": {"Quadruplex DNA [1]": {"molecular_target": "Quadruplex DNA", "assay": "Binding affinity to mito 29 G4 DNA (unknown origin) assessed as dissociation constant measured upto 450 secs by surface plasmon resonance assay", "assay_type": "nucleic-acid assay", "how_it_was_run": "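Surface plasmon resonance in buffer at 25 °C. Four G4-mtDNAs (Mito 78, Mito 55, Mito 29, Mito 0.5-16) and the hairpin HP19 served as substrates. Kd was derived from the sensorgrams.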"}, "MDA-MB-231": {"system": "MDA-MB-231", "assay": "Antiproliferative activity against human MDA-MB-231 cells measured after 48 hrs by MTT assay", "assay_type": "functional, cell-based", "details": "MDA-MB-231, 48 h", "how_it_was_run": "(§1)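 Cells exposed to the ligands for 48 h. Viability was read by MTT, and the IC50 was derived from the response.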"}, "[2]": {"assay": "Antiproliferative activity against human HFF-1 cells measured after 48 hrs by MTT assay", "assay_type": "toxicity, cell-based", "details": "HFF-1 cells", "how_it_was_run": "as §1"}, "[3]": {"assay": "Drug localization in endoplasmic reticulum of living human HCT-116 cells assessed as colocalization at 4 uM incubated for 1 hr by ER-tracker blue staining based analysis", "assay_type": "ADME, subcellular", "details": "hct-116, 1 h", "how_it_was_run": "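Live HCT116 cells co-stained with ligand and ER-Tracker Blue. Colocalization assessed by confocal imaging.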"}, "HCT-116 [4]": {"system": "HCT-116", "assay": "Downregulation of ND1 gene expression in human HCT-116 cells at 0 to 4 uM measured after 48 hrs by q-PCR analysis", "assay_type": "functional, cell-based", "details": "dose 0-4 µM"}, "HCT-116 [5]": {"system": "HCT-116", "assay": "Downregulation of ATP8 mRNA level in human HCT-116 cells at 0 to 4 uM measured after 48 hrs by qRT-PCR analysis", "assay_type": "functional, cell-based", "details": "dose 0-4 µM"}, "HFF-1": {"system": "HFF-1", "assay": "Downregulation of ND5 mRNA level in human HFF-1 cells at 0 to 4 uM measured after 48 hrs by qRT-PCR analysis", "assay_type": "functional, cell-based", "details": "dose 0-4 µM"}, "HCT-116 [6]": {"system": "HCT-116", "assay": "Downregulation of ND4 protein level in human HCT-116 cells at upto 4 uM incubated for 48 hrs by Western blot analysis", "assay_type": "functional, cell-based"}, "HCT-116 [7]": {"system": "HCT-116", "assay": "Downregulation of ND6 protein level in human HCT-116 cells at upto 4 uM incubated for 48 hrs by Western blot analysis", "assay_type": "functional, cell-based"}, "HCT-116 [8]": {"system": "HCT-116", "assay": "Downregulation of mitochondrial respiratory chain complex II level in human HCT-116 cells at upto 4 uM measured after 48 hrs by Western blot analysis", "assay_type": "functional, cell-based"}, "HCT-116 [9]": {"system": "HCT-116", "assay": "Induction of mitochondrial dysfunction in human HCT-116 cells assessed as decrease in ATP production at upto 4 uM incubated for 3 hrs by Seahorse XFe24 analyzer", "assay_type": "functional, cell-based", "how_it_was_run": "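Seahorse Mito-stress and glycolysis stress tests on HCT116 cells treated with ligand for 3 h. Oxygen consumption rate and extracellular acidification rate recorded.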"}, "Quadruplex DNA [10]": {"system": "Quadruplex DNA", "assay": "Binding affinity to mito 78 G4 DNA (unknown origin) assessed as increase in fluorescence intensity by fluorescence spectrophotometric analysis", "assay_type": "nucleic-acid assay", "how_it_was_run": "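Fluorescence titration in buffer. Ligand at 5 uM mixed with 20 uM pre-annealed DNA (95 °C for 10 min, slow cooling). Emission collected at 550-800 nm and monitored at 650 nm. Result reported as fold enhancement F/F0 over ligand alone.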"}, "DNA": {"system": "DNA", "assay": "Binding affinity to HP19 DNA (non-G4 DNA) (unknown origin) assessed as increase in CD signal at 5 uM by circular dichroism spectroscopic analysis", "assay_type": "nucleic-acid assay"}, "Quadruplex DNA [11]": {"system": "Quadruplex DNA", "assay": "Binding affinity to Mito 0.5-15 G4 DNA (unknown origin) assessed as change in melting temperature at 5 uM by circular dichroism spectroscopic analysis", "assay_type": "nucleic-acid assay"}, "Quadruplex DNA [12]": {"system": "Quadruplex DNA", "assay": "Binding affinity to Mito 0.5-16 G4 DNA (unknown origin) assessed as change in melting temperature at 5 uM by circular dichroism spectroscopic analysis", "assay_type": "nucleic-acid assay"}, "Quadruplex DNA [13]": {"system": "Quadruplex DNA", "assay": "Binding affinity to Mito 78 G4 DNA (unknown origin) assessed as change in melting temperature at 5 uM by circular dichroism spectroscopic analysis", "assay_type": "nucleic-acid assay"}, "[14]": {"assay": "Drug localization in nucleus of human HCT-116 cells at 1 to 8 uM incubated for 1 hrs by hoechst33342 staining based live cell imaging analysis", "assay_type": "ADME, subcellular", "details": "hct-116, 1 h, dose 1-8 µM"}, "[15]": {"assay": "Drug localization in human HCT-116 cells by measuring red foci at 4 uM incubated for 1 hr in presence of cyclosporin A by hoechst33342 staining based analysis", "assay_type": "ADME, cell-based", "details": "hct-116, 1 h", "how_it_was_run": "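Pretreatment of live HCT116 cells: FCCP 1 uM for 20 min, cyclosporin A 1 uM for 24 h, DMOG 100 uM for 24 h, or MitoPDS at several concentrations for 3 h (applied after dye loading). Cells loaded with ligand 4 uM (excitation 488 nm) for 1 h and Hoechst33342 1 uM for 30 min. Red foci counted by confocal imaging in 100 cells. Mean ± SEM, t test.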"}, "HCT-116 [16]": {"system": "HCT-116", "assay": "Induction of cell cycle arrest in human HCT-116 cells assessed as accumulation of cells at G0/G1 phase at 1 to 4 uM measured after 72 hrs by PI staining based flow cytometry analysis (reference value: 50.66%)", "assay_type": "functional", "details": "dose 1-4 µM", "how_it_was_run": "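HCT116 cells treated at 0-4 uM for 72 h. Cell-cycle distribution measured by flow cytometry and G0/G1 percentage recorded.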"}, "HCT-116 [17]": {"system": "HCT-116", "assay": "Upregulation of p16 level in human HCT-116 cells at upto 4 uM measured after 72 hrs by Western blot analysis", "assay_type": "functional, cell-based", "how_it_was_run": "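HCT116 cells treated with ligand at 0-4 uM for 72 h. Lysates immunoblotted for Lamin B1, p53, p21, p16, gamma-H2A.x, caspase-3 and cleaved caspase-3, with beta-actin as loading control.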"}, "HCT-116 [18]": {"system": "HCT-116", "assay": "Inhibition of cell proliferation in human HCT-116 cells at 4 uM measured after 7 days by colony formation assay relative to control", "assay_type": "functional", "details": "HCT-116, 168 h, time 7 day", "how_it_was_run": "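Colony formation: HCT116 cells treated for 7 days at 0, 1, 2 or 4 uM, colonies counted and quantified; mean ± SD.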"}, "[19]": {"assay": "Toxicity in BALB/c nude mouse assessed as change in white blood cell count at 5 mg/kg, iv administered every two days for 16 days", "assay_type": "organism-based", "details": "in vivo, 384 h, time 16 day", "how_it_was_run": "(§2)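 HCT116 xenograft-bearing male Balb/c nude mice (6/group) dosed iv at 5 mg/kg every two days or with PBS. Whole blood collected at sacrifice on day 16 for hematology parameters.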"}, "[20]": {"assay": "Toxicity in BALB/c nude mouse assessed as change in mean red blood cell hemoglobin concentration at 5 mg/kg, iv administered every two days for 16 days", "assay_type": "organism-based", "details": "in vivo, 384 h, time 16 day", "how_it_was_run": "as §2"}, "[21]": {"assay": "Drug localization in human HCT-116 cells transfected with Cy5-SS19 non G4 DNA at 4 uM incubated for 1 hr by hoechst33342 staining based analysis", "assay_type": "ADME, cell-based", "details": "hct-116, 1 h", "how_it_was_run": "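HCT116 cells transfected with Cy5-labelled DNA (excitation 635 nm) for 24 h. Ligand 4 uM added for 1 h, then Hoechst33342 1 uM for 30 min. Colocalization of ligand with Cy5 quantified by Pearson r from confocal images.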"}, "[22]": {"assay": "Drug localization in human HCT-116 cells overexpressing eBFP tagged Pif1 by measuring red foci at 4 uM incubated for 1 hr by hoechst33342 staining based analysis", "assay_type": "ADME, cell-based", "details": "hct-116, 1 h", "how_it_was_run": "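HCT116 cells overexpressing eBFP-tagged Pif1 (excitation 405 nm), with an eBFP-only control. Cells incubated with ligand 4 uM (excitation 488 nm) for 1 h, then red foci imaged by confocal microscopy in 100 cells. Mean ± SEM, t test.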"}, "[23]": {"assay": "Drug localization in human HCT-116 cells overexpressing […] by measuring red foci at 4 uM incubated for 1 hr by hoechst33342 staining based analysis", "assay_type": "ADME, cell-based", "details": "hct-116, 1 h"}},
  "note": "Calls of active or inactive are those of the source. No cut-off for these calls is given here.",
  "data": [
    {"smiles": "C(=C\\c1ccc2ccccc2[n+]1CCCCCCCC[n+]1c(/C=C/c2ccc(N3CCCCC3)cc2)ccc2ccccc21)/c1ccc(N2CCCCC2)cc1.[I-].[I-]", "values": [
      {"measurement": "Kd", "setting": "Quadruplex DNA [1]", "result": 0.11, "unit": "µM"},
      {"measurement": "IC50", "setting": "MDA-MB-231", "result": 34.6, "unit": "µM"},
      {"measurement": "IC50 at 48 h", "setting": "[2]", "result": 32.7, "unit": "µM"},
      {"measurement": "Drug uptake", "setting": "[3]", "result": "Not Active"},
      {"measurement": "Activity", "setting": "HCT-116 [4]", "result": "Active"},
      {"measurement": "Activity", "setting": "HCT-116 [5]", "result": "Active"},
      {"measurement": "Activity", "setting": "HFF-1", "result": "Active"},
      {"measurement": "Activity", "setting": "HCT-116 [6]", "result": "Active"},
      {"measurement": "Activity", "setting": "HCT-116 [7]", "result": "Active"},
      {"measurement": "Activity", "setting": "HCT-116 [8]", "result": "Active"},
      {"measurement": "Activity", "setting": "HCT-116 [9]", "result": "Active"},
      {"measurement": "Activity", "setting": "Quadruplex DNA [10]", "result": "Active"},
      {"measurement": "Activity", "setting": "DNA", "result": "inactive"},
      {"measurement": "ΔTm", "setting": "Quadruplex DNA [11]", "result": 3.6, "unit": "°C"},
      {"measurement": "ΔTm", "setting": "Quadruplex DNA [12]", "result": 16.5, "unit": "°C"},
      {"measurement": "ΔTm", "setting": "Quadruplex DNA [13]", "result": 11.3, "unit": "°C"},
      {"measurement": "Drug uptake", "setting": "[14]", "result": "Not Active"},
      {"measurement": "Drug uptake", "setting": "[15]", "result": "Active"},
      {"measurement": "Activity", "setting": "HCT-116 [16]", "result": 66.01, "unit": "%"},
      {"measurement": "Activity", "setting": "HCT-116 [17]", "result": "Active"},
      {"measurement": "inhibition at 4 µM", "setting": "HCT-116 [18]", "result": 100, "unit": "%"},
      {"measurement": "Activity", "setting": "[19]", "result": "Non-Toxic"},
      {"measurement": "Activity", "setting": "[20]", "result": "Non-Toxic"},
      {"measurement": "Drug uptake", "setting": "[21]", "result": "Not Active"},
      {"measurement": "Drug uptake", "setting": "[22]", "result": "Not Active"},
      {"measurement": "Drug uptake", "setting": "[23]", "result": "Active"}
    ]}
  ]
}
